1 molecule from ChEMBL document CHEMBL5046323, “Discovery of Phospholipase D Inhibitors with Improved Drug-like Properties and Central Nervous System Penetrance” (ACS Med Chem Lett, 2022) can be followed below.

As usually defined, the IC50 is the concentration that gives 50% inhibition. One may read the Tmax as the time from dosing to the highest level.

Data set [1] can be described thus: Unbound brain concentration in sc dosed C57BL/6 mouse measured after 15 mins by LC-FTICR-MS analysis. The class given is ADME, organism-based. The note with it: in vivo, 0.25 h. In short, it runs like this:
(§1)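 Mice dosed subcutaneously at 10 mg/kg 15, 30 or 60 min before injection of 1-butanol-d10; tissues (liver, brain) collected 15 min after butanol injection for compound levels.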

A short description of data set [2]: Plasma protein binding in sc dosed C57BL/6 mouse assessed as unbound fraction by LC-MS/MS analysis. The class given is ADME, organism-based. As to conditions: in vivo.
Data set [3] can be described thus: Plasma protein binding in sc dosed C57BL/6 mouse by LC-MS/MS analysis. The class given is ADME, organism-based. The note with it: in vivo.
Data set [4] can be described thus: Microsomal stability in rat liver microsomes assessed as intrinsic clearance. The class given is ADME, Microsome. The note with it: read-out: CLH. In outline:
(§2)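 Intrinsic clearance (CLint) determined in rat or human liver microsomes.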
(In general: Liver microsomes are a subcellular fraction often used to study metabolism.)

Data set [5] deals with Phospholipase D1 (Homo sapiens) (UniProt Q13393). Put plainly: Inhibition of PLD1 in human Calu-1 cells assessed as reduction in d9-phosphobutanol formation by mass spectrometry-based transphosphatidylation assay.
The nature of data set [6]: Tmax in sc dosed C57BL/6 mouse by LC-MS/MS analysis. The data set is classed as ADME, organism-based. The note with it: in vivo.
The target of a further data set is Cytochrome P450 2C9 (Homo sapiens, UniProt P11712). Briefly: Inhibition of CYP2C9 (unknown origin). The class given is ADME.
Data set [7] addresses Voltage-gated inwardly rectifying potassium channel KCNH2 (Homo sapiens, UniProt Q12809). Put plainly: Inhibition of human ERG. The class given is toxicity.
For the next data set, the target named is T1, Cytochrome P450 2B6 (Homo sapiens, UniProt P20813).
T1 sequence (P20813 whole entry): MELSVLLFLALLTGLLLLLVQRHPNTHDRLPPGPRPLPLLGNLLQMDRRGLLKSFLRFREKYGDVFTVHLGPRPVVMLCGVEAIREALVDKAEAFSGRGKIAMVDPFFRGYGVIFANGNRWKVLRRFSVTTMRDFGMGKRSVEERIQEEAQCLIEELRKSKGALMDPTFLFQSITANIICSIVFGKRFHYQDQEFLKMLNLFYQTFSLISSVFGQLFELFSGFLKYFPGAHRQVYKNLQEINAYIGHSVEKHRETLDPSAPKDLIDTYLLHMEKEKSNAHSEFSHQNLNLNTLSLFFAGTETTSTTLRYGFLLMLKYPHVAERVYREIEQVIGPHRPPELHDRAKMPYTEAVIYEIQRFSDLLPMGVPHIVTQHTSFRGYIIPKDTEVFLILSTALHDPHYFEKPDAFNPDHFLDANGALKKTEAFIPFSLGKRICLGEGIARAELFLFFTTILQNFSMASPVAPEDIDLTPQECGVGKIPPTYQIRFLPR
Put plainly: Inhibition of CYP2B6 (unknown origin). The class given is ADME.

Data set [8] can be described thus: Tmax in po dosed rat. The note with it: in vivo. The class given is ADME, organism-based. In outline: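 Rat oral PK, average of two experiments with n = 3 rats each; formulation HPMC/Tween.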
The nature of data set [9]: Unbound brain concentration in sc dosed C57BL/6 mouse measured after 60 mins by LC-FTICR-MS analysis. The class given is ADME, organism-based. As to conditions: in vivo, 1 h. In outline: as §1
A short description of data set [10]: Drug concentration in sc dosed C57BL/6 mouse brain measured after 60 mins by LC-FTICR-MS analysis. The data set is classed as ADME, organism-based. The note with it: read-out: Ct. In outline:
as §1

The nature of data set [11]: Microsomal stability in human liver microsomes assessed as intrinsic clearance. The note with it: read-out: CLH. The data set is classed as ADME, Microsome. In short, it runs like this: as §2

Voltage-gated inwardly rectifying potassium channel KCNH2, sequence (Q12809 whole entry): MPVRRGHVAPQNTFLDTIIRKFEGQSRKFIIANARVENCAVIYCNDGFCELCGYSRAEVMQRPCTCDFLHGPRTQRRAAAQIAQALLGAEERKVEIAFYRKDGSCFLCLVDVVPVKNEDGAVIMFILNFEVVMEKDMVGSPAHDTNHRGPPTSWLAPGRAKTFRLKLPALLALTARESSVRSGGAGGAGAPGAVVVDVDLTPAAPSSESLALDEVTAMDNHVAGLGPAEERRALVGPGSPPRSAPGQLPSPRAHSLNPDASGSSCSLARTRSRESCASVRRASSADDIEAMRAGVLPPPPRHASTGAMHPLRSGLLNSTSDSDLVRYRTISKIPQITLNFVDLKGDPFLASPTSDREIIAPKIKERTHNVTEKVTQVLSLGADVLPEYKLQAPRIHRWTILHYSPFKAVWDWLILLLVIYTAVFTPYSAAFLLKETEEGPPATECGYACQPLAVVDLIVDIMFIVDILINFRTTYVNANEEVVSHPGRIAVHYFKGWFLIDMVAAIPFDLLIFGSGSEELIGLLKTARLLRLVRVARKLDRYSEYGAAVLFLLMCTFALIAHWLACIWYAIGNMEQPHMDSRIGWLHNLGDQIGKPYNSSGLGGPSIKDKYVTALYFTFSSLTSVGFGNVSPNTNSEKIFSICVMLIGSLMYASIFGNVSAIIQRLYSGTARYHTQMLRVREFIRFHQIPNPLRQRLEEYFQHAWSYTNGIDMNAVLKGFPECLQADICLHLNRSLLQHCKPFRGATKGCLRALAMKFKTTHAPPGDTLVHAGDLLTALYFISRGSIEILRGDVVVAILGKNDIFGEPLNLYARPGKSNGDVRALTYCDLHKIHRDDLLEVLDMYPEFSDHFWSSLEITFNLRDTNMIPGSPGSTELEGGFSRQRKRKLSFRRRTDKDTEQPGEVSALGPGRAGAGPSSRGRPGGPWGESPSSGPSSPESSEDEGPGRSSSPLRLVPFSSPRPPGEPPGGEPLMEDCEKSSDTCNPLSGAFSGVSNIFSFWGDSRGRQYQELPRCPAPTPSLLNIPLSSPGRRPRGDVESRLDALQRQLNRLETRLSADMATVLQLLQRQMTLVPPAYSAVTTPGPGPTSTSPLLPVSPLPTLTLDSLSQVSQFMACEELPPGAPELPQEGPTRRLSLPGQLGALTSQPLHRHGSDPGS
Cytochrome P450 2C9, sequence (P11712 whole entry): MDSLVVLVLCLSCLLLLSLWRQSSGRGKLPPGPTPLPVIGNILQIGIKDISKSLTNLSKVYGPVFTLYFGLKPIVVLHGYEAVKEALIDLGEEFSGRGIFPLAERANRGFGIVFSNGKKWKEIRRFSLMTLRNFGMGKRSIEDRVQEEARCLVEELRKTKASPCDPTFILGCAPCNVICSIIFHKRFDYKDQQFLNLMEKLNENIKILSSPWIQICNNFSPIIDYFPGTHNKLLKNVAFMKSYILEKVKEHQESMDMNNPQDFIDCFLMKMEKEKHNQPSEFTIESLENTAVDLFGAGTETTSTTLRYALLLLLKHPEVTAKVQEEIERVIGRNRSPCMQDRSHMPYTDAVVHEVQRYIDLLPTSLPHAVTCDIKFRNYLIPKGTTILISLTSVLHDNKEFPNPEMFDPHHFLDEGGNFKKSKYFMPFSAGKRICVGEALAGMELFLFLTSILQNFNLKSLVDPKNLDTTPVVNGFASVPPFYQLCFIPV

Regarding `C[C@@H]1CN(C(=O)[C@H](C)N2CCC(n3c(=O)[nH]c4ccccc43)CC2)C[C@@H](C)N1`, the entries for the “Drug uptake(free)” value in [1] and in data set [9] were 38.1 nM and 53.2 nM, respectively. For the same molecule, the Fu in [2] was 17.5%. In data set [3], this molecule had a PPB of 17.2%. The results for the CLint scaled in data set [4] and in data set [11] were 64 mL/min/kg and 6 mL/min/kg, respectively. The IC50 in [5] is 0.006 µM; on Cytochrome P450 2C9 it was greater than 10 µM; in data set [7], greater than 30 µM; on Cytochrome P450 2B6, greater than 10 µM. Moreover, the figures for the Tmax in data set [6] and in data set [8] were 0.44 h and 3 h, respectively. Moreover, the concentration at 1 h in [10] was 117 ng/g.
